The source made the active and inactive calls.

Data set [1] has as its system P388. Nature of the data set: Percent increase in life span when compound administered at 100 mg/kg against P388 leukemia cells in BDF1 mice. Conditions: Mus musculus. It is filed as functional, organism-based. The arrangement: dose 100 mg/kg. The method in brief: (§1)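 BDF1 mice bearing P388, L1210 or cisplatin-resistant L1210 leukemia; ip dosing on days 1, 5 and 9 relative to tumor inoculation, 30-day observation. Median % ILS over controls at optimal dose plus % survivors; ≥25% ILS counted as active, ≥15% reduction in ILS or body weight over controls rated toxic.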

Data set [2] deals with L1210. Description: Percent increase in life span when compound administered at 12.5 mg/kg against L1210 leukemia cells in BDF1 mice. It is filed as functional, organism-based. The arrangement: dose 12.5 mg/kg. Conditions: Mus musculus. The method in brief:
as §1

Data set [3] has as its system L1210. Description: Percent survivors when compound administered at 50 mg/kg against L1210 cisplatin resistant leukemia cells in BDF1 mice; IA=inactive. The data set is classed as functional, organism-based. Also on record: dose 50 mg/kg. Conditions: Mus musculus. The method in brief:
(§2)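 BDF1 mice inoculated with P388, L1210 or cisplatin-resistant L1210 leukemia. Compound given ip on days 1, 5 and 9 relative to tumor inoculation, and mice observed for 30 days. Median % increase in life span over controls and % survivors are reported at the optimal dose. Activity requires ILS ≥25%. Toxicity is rated when ILS or body weight is reduced by ≥15%.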

Data set [4] concerns P388. Description: Percent survivors when compound administered at 100 mg/kg against P388 leukemia cells in BDF1 mice. The data set is classed as functional, organism-based. Also on record: dose 100 mg/kg. Conditions: Mus musculus. The method in brief:
as §2

Data set [5] has as its system Mus musculus. Nature of the data set: Tumor weight inhibition against human mammary MX-1 in Athymic mice after 50 mg/kg optimal dose. As to conditions: at 50 mg/kg. The arrangement: dose 50 mg/kg. It is filed as functional, organism-based.
In data set [6] the test system is Colon 26. Description: Percent survivors when compound administered at 50 mg/kg againstColon 26 cells in balb/C mice. It is filed as functional, organism-based. The arrangement: dose 50 mg/kg. As to conditions: Mus musculus. The method in brief:
(§3)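 Colon 26 tumor in Balb/C mice. Dosing ip on days 1, 5 and 9 after tumor inoculation, with a 30-day observation period. Readouts are median % increase in life span over control mice and % survivors, given at the optimal dose. Activity threshold is ILS ≥25%. A ≥15% drop in ILS or body weight is rated toxic.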

In data set [7] the test system is Colon 26. Description: Percent in life span when compound administered at 50 mg/kg againstColon 26 cells in balb/C mice. It is filed as functional, organism-based. Also on record: dose 50 mg/kg. As to conditions: Mus musculus. The gist of the method: as §3
In data set [8] the test system is L1210. Description: Percent increase in life span when compound administered at 50 mg/kg against L1210 cisplatin resistant leukemia cells in BDF1 mice; IA=inactive. The data set is classed as functional, organism-based. Also on record: dose 50 mg/kg. Conditions: Mus musculus. The method in brief: as §1
Data set [9] relates to B16. Nature of the data set: Percent survivors when compound administered at 0.4 mg/kg against B-16 melanoma cells in […] mice. It is filed as functional, organism-based. The arrangement: dose 0.4 mg/kg. As to conditions: Mus musculus. The gist of the method:
(§4)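 Median % increase in life span versus controls and % survivors are recorded at the optimal dose. ILS ≥25% counts as active, and a ≥15% reduction in ILS or body weight counts as toxic.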

Data set [10] relates to Colon 26. Nature of the data set: Percent in life span when compound administered at 1 mg/kg againstColon 26 cells in balb/C mice. The data set is classed as functional, organism-based. The arrangement: dose 1 mg/kg. As to conditions: Mus musculus. The method in brief: (§5)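 Colon 26 in Balb/C mice. Test agents given ip on days 1, 5 and 9 relative to tumor inoculation; mice observed 30 days. Median % increase in life span at optimal dose, with % survivors noted; ILS ≥25% over controls required for activity; ILS or body weight reduced ≥15% versus controls rated toxic.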

Data set [11] concerns L1210. Nature of the data set: Percent increase in life span when compound administered at 6.2 mg/kg against L1210 leukemia cells in BDF1 mice. Also on record: dose 6.2 mg/kg. It is filed as functional, organism-based. As to conditions: Mus musculus. The method in brief: as §1
The test system of data set [12] is B16. Nature of the data set: Percent increase in life span when compound administered at 0.4 mg/kg against B-16 melanoma cells in […] mice. Also on record: dose 0.4 mg/kg. As to conditions: Mus musculus. The data set is classed as functional, organism-based. The gist of the method:
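B-16 melanoma in […] mice; compounds given ip daily on days 1–9 relative to tumor inoculation, animals followed 60 days. Read-out median % increase in life span over controls at optimal dose with % survivors; activity threshold ILS ≥25%; ≥15% reduction in ILS or body weight versus controls rated toxic.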

For data set [13], the system named is P388. Nature of the data set: Percent increase in life span when compound administered at 6.2 mg/kg against P388 leukemia cells in BDF1 mice. The data set is classed as functional, organism-based. The arrangement: dose 6.2 mg/kg. As to conditions: Mus musculus. The method in brief: as §1
Data set [14] relates to Colon 26. Description: Percent survivors when compound administered at 1 mg/kg againstColon 26 cells in balb/C mice. As to conditions: Mus musculus. Also on record: dose 1 mg/kg. The data set is classed as functional, organism-based. The method in brief:
as §3

In data set [15] the test system is P388. Nature of the data set: Percent survivors when compound administered at 6.2 mg/kg against P388 leukemia cells in BDF1 mice. It is filed as functional, organism-based. Also on record: dose 6.2 mg/kg. Conditions: Mus musculus. The method in brief: as §2
A short description of data set [16]: Water solubility was determined. It is filed as ADME. Conditions: buffer.
Data set [17] concerns P388. Nature of the data set: Percent survivors when compound administered at 25 mg/kg against P388 leukemia cells in BDF1 mice. It is filed as functional. As to conditions: Mus musculus. The method in brief:
as §2

The subject of data set [18] is B16. Nature of the data set: Percent increase in life span when compound administered at 12.5 mg/kg against B-16 melanoma cells in […] mice. The data set is classed as functional. As to conditions: Mus musculus. The method in brief: as §4
In data set [19] the test system is L1210. Nature of the data set: Percent survivors when compound administered at 25 mg/kg against L1210 cisplatin resistant leukemia cells in BDF1 mice. It is filed as functional, organism-based. The arrangement: dose 25 mg/kg. Conditions: Mus musculus. The gist of the method:
as §2

The subject of data set [20] is B16. Nature of the data set: Percent survivors when compound administered at 12.5 mg/kg against B-16 melanoma cells in […] mice. It is filed as functional. As to conditions: Mus musculus. The method in brief: as §4
Data set [21] has as its system L1210. Nature of the data set: Percent increase in life span when compound administered at 25 mg/kg against L1210 cisplatin resistant leukemia cells in BDF1 mice. It is filed as functional, organism-based. The arrangement: dose 25 mg/kg. As to conditions: Mus musculus. The gist of the method: as §1
Data set [22] deals with Colon 26. Description: Percent survivors when compound administered at 25 mg/kg against Colon 26 cells in balb/C mice. It is filed as functional, organism-based. Also on record: dose 25 mg/kg. As to conditions: Mus musculus. The method in brief: as §3
In data set [23] the test system is L1210. Nature of the data set: Percent survivors when compound administered at 25 mg/kg against L1210 leukemia cells in BDF1 mice. The data set is classed as functional, organism-based. The arrangement: dose 25 mg/kg. Conditions: Mus musculus. The method in brief: as §2
The test system of data set [24] is Colon 26. Description: Percent in life span when compound administered at 25 mg/kg against Colon 26 cells in balb/C mice. It is filed as functional, organism-based. Also on record: dose 25 mg/kg. As to conditions: Mus musculus. The method in brief: as §5
Data set [25] deals with L1210. Description: Percent increase in life span when compound administered at 25 mg/kg against L1210 leukemia cells in BDF1 mice. The data set is classed as functional, organism-based. Also on record: dose 25 mg/kg. Conditions: Mus musculus. The gist of the method: as §1
Data set [26] has as its system P388. Description: Percent increase in life span when compound administered at 25 mg/kg against P388 leukemia cells in BDF1 mice. It is filed as functional. Conditions: Mus musculus. The method in brief:
as §2

As for CARBOPLATIN, the Increase in [1] stood at 144%; in data set [2], 35%; in data set [7], 85%. The Survivors entry in data set [3] is “inactive”. Besides, the Survivors in data set [4] stood at 6%; in data set [6], 17%. Moreover, the inhibition in data set [5] is 90%. The Increase entry in data set [8] is “inactive”.

On to CISPLATIN, for which, in data set [3], the Survivors result is “inactive”. Besides, the Survivors was found to be 0% in [9], 17% in data set [14] and 17% in data set [15]. For the same substance, the Increase in data set [10] amounted to 47%; in data set [11] it was 96%; in data set [12], 36%; in [13], 140%. The Increase entry in [8] is “inactive”.

With “Platinum:2,4,10,15-Tetraoxa-8,16-diaza-dispiro[5.2.6.2]heptadecane-11,14-dione [listing 1 of 2 here]”, the Water solubility in [16] is 10 mg/mL.

For “Platinum:2,4,10,15-Tetraoxa-8,16-diaza-dispiro[5.2.6.2]heptadecane-11,14-dione [listing 2 of 2 here]”, the Survivors stood at 1% in data set [17]; 0% in data set [19]; 0% in data set [20]; 0% in data set [22]; 1% in data set [23]. Also, the Increase was found to be 56% in [18]; 44% in [21]; 46% in data set [24]; 110% in [25]; 120% in data set [26].

In turn, “Platinum:3,3-Dichloro-8,15-dioxa-2,4-diaza-dispiro[5.2.5.2]hexadecane” displayed a Water solubility in data set [16] of 0.2 mg/mL.

“Platinum:8,8-Dichloro-1,3-dioxa-7,9-diaza-spiro[4.5]decane” displayed a Water solubility in [16] of under 0.2 mg/mL.

As a reminder, the inhibition is the percentage by which the read-out fell short of the control. Low readings indicate a weak effect, high ones a strong effect.

For the origin of these results see ChEMBL document CHEMBL1124697, “A new family of water-soluble, third generation antitumor platinum complexes” (J Med Chem, 1989).
